Experimental data pooled from the literature.

| SMILES | cell line | test | setting | measurement | value |
| --- | --- | --- | --- | --- | --- |
| C[C@]12CC[C@@H]3c4ccc(O)cc4CC[C@H]3[C@@H]1CC[C@@H]2O | Capan-2 | cell growth or viability, ATP luminescence | 72 h | EC90 | 150000 nM |
| COc1ccc(S(=O)(=O)Nc2ccc3oc(-c4ccc(NC(=O)c5cccc(C)c5[N+](=O)[O-])cc4)nc3c2)cc1 | DLD-1 | colony formation |  | EC50 | 16000 nM |
| CC#CC(=O)N1CC[C@@H](n2cc(-c3ccc(Oc4c(F)cccc4F)cc3)c3c(N)n[nH]c(=O)c32)C1 | Granta-519 | cell growth or viability, ATP luminescence | 72 h | GI50 | 2690 nM |
| CC[C@@H]1C=CC(=O)O[C@@H]1C[C@@H](O)[C@H](C)[C@H](OC)[C@@H](C)Cc1ccccc1 | OVCAR-5 | cell growth or viability, MTT | 48 h | GI50 | 57.5 nM |
| CC/C(=C(\c1ccccc1)c1ccc(OCCN(C)C)cc1)c1ccccc1 | Capan-2 | cell growth or viability, ATP luminescence | 72 h | EC90 | 25800 nM |
| CC[C@@H]1C=CC(=O)O[C@@H]1C[C@@H](OC)[C@H](C)[C@H](OC)[C@@H](C)Cc1ccc(F)cc1 | OVCAR-5 | cell growth or viability, MTT | 48 h | GI50 | 784 nM |
| COc1ccc(-c2ccc(-c3ccc(C(=N)N)nc3)s2)cc1Cl | OVCAR-5 | cell growth or viability, SRB |  | GI50 | 1860 nM |
| C=CC(=O)N1CCC[C@@H](n2nc(-c3ccc(Oc4ccccc4)cc3)c3c(N)ncnc32)C1 | Z-138 | cell growth or viability, ATP luminescence | 72 h | GI50 | 17200 nM |
| COc1cc(Nc2nccc(-c3cnn4nc(OC)ccc34)n2)cc(C(F)(F)F)c1 | BEN | cell growth or viability, ATP luminescence |  | IC50 | > 3000 nM |
